Assay results as given in ChEMBL document CHEMBL2331506, “Design, synthesis, antiviral and cytostatic evaluation of novel isoxazolidine nucleotide analogues with a carbamoyl linker” (Bioorg Med Chem, 2013).
The source made the active and inactive calls. The rule behind the calls is not given here.

Tests used:
HeLa = test: Cytotoxicity against human HeLa cells assessed as alteration of cell morphology up to 100 uM by microscopic analysis; assay type: cell-based
Outline: (§1)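 Uninfected host-cell cultures were exposed to compound and examined by microscopy. Cytotoxicity was expressed as the minimum cytotoxic concentration (MCC) causing a microscopically detectable alteration of normal cell morphology.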

Influenza B virus = test: Antiviral activity against Influenza B virus infected in dog MDCK cells assessed as reduction of virus-induced cytopathogenicity at 250 uM; assay type: functional, organism-based
Outline: (§2)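 Confluent cell monolayers were infected with 100 CCID50 of virus while exposed to varying compound concentrations. Cytopathicity was scored once it was complete in untreated infected controls. EC50 was taken as the concentration that reduced virus-induced cytopathogenicity by 50%.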

Influenza A virus [1] = test: Antiviral activity against Influenza A virus H3N2 infected in dog MDCK cells assessed as reduction of virus-induced cytopathogenicity at 250 uM; assay type: functional, organism-based; outline: as §2
[2] = test system: Vesicular stomatitis virus; test: Antiviral activity against Vesicular stomatitis virus infected in human HeLa cells assessed as reduction of virus-induced cytopathogenicity at 250 uM; assay type: functional, organism-based; outline: as §2
Coxsackievirus B4 = test: Antiviral activity against Coxsackievirus B4 infected in african green monkey Vero cells assessed as reduction of virus-induced cytopathogenicity at 250 uM; assay type: functional, organism-based
Outline: (§3)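 Confluent monolayers (HEL fibroblasts, Vero, or HeLa cells as listed) were infected with 100 CCID50 of virus in the presence of varying compound concentrations. Virus-induced cytopathicity or plaque formation was scored once cytopathicity was complete in untreated infected controls. EC50 was taken as the concentration reducing cytopathogenicity or plaque formation by 50%.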

[3] = test system: Vesicular stomatitis virus; test: Antiviral activity against Vesicular stomatitis virus infected in human HEL cells assessed as reduction of virus-induced cytopathogenicity at 250 uM; assay type: functional, organism-based; outline: as §2
Human alphaherpesvirus 1 [4] = test: Antiviral activity against Herpes simplex virus 1 KOS infected in human HEL cells assessed as reduction of virus-induced cytopathogenicity at 250 uM; assay type: functional, organism-based; outline: as §3
Sindbis virus = test: Antiviral activity against Sindbis virus infected in african green monkey Vero cells assessed as reduction of virus-induced cytopathogenicity at 250 uM; assay type: functional, organism-based; outline: as §3
Feline coronavirus = test: Antiviral activity against Feline coronavirus infected in cat CRFK cells assessed as reduction of virus-induced cytopathogenicity at 250 uM; assay type: functional, organism-based
[5] = test system: Mammalian orthoreovirus 1; test: Antiviral activity against Reovirus 1 infected in african green monkey Vero cells assessed as reduction of virus-induced cytopathogenicity at 250 uM; assay type: functional, organism-based; outline: as §3
Vero = test: Cytotoxicity against african green monkey Vero cells assessed as alteration of cell morphology up to 100 uM by microscopic analysis; assay type: cell-based; settings: chlorocebus sabaeus; outline: as §1
[6] = test system: Respiratory syncytial virus; test: Antiviral activity against Respiratory syncytial virus long infected in human HeLa cells assessed as reduction of virus-induced cytopathogenicity at 250 uM; assay type: functional, organism-based; outline: as §3
[7] = test system: Human immunodeficiency virus 1; test: Antiviral activity against Human immunodeficiency virus 1 3B infected in human CEM cells assessed as reduction of virus-induced giant cell formation at 250 uM after 4 to 5 days; assay type: functional, organism-based; settings: CCRF-CEM
Outline: (§4)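 CEM cells at 3 × 10^5 cells/mL were infected with HIV at 100 CCID50 per mL in the presence of compound dilutions. They were held 4–5 days at 37 °C in humidified CO2. Syncytium (giant cell) formation was scored microscopically, and EC50 was taken as the concentration inhibiting giant cell formation by 50%.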

HEL = test: Cytotoxicity against human HEL cells assessed as alteration of cell morphology up to 100 uM by microscopic analysis; assay type: cell-based; outline: as §1
[8] = Cytotoxicity against cat CRFK cells assessed as alteration of cell morphology up to 100 uM by microscopic analysis; assay type: cell-based, Felis catus; outline: as §1
Human respirovirus 3 = test: Antiviral activity against Parainfluenza virus 3 infected in african green monkey Vero cells assessed as reduction of virus-induced cytopathogenicity at 250 uM; assay type: functional, organism-based; outline: as §3
Human alphaherpesvirus 1 [9] = test: Antiviral activity against thymidine kinase-deficient, ACV-resistant Herpes simplex virus 1 KOS infected in human HEL cells assessed as reduction of virus-induced cytopathogenicity at 250 uM; assay type: functional, organism-based; outline: as §2
[10] = test system: Human immunodeficiency virus 2; test: Antiviral activity against Human immunodeficiency virus 2 ROD infected in human CEM cells assessed as reduction of virus-induced giant cell formation at 250 uM after 4 to 5 days; assay type: functional, organism-based; settings: CCRF-CEM; outline: as §4
Influenza A virus [11] = test: Antiviral activity against Influenza A virus H1N1 infected in dog MDCK cells assessed as reduction of virus-induced cytopathogenicity at 250 uM; assay type: functional, organism-based; outline: as §2
Human alphaherpesvirus 2 = test: Antiviral activity against Herpes simplex virus 2 G infected in human HEL cells assessed as reduction of virus-induced cytopathogenicity at 250 uM; assay type: functional, organism-based; settings: strain G; outline: as §3
Punta Toro virus = test: Antiviral activity against Punta Toro virus infected in african green monkey Vero cells assessed as reduction of virus-induced cytopathogenicity at 250 uM; assay type: functional, organism-based; outline: as §3
MDCK = test: Cytotoxicity against dog MDCK cells assessed as alteration of cell morphology up to 100 uM by microscopic analysis; assay type: cell-based, Canis lupus familiaris; outline: as §1
Felid alphaherpesvirus 1 = test: Antiviral activity against Feline herpes virus infected in cat CRFK cells assessed as reduction of virus-induced cytopathogenicity at 250 uM; assay type: functional, organism-based

SMILES | Activity (HeLa) | inhibition (Influenza B virus) | inhibition (Influenza A virus [1]) | inhibition [2] | inhibition (Coxsackievirus B4) | inhibition [3] | inhibition (Human alphaherpesvirus 1 [4]) | inhibition (Sindbis virus) | inhibition (Feline coronavirus) | inhibition [5] | Activity (Vero) | inhibition [6] | inhibition [7] | Activity (HEL) | Activity [8] | inhibition (Human respirovirus 3) | inhibition (Human alphaherpesvirus 1 [9]) | inhibition [10] | inhibition (Influenza A virus [11]) | inhibition (Human alphaherpesvirus 2) | further results
CCOP(=O)(OCC)[C@H]1C[C@H](C(=O)Nc2cccc(C)c2)ON1C (racemic) | Non-toxic | inactive | inactive | inactive | inactive | inactive | inactive | inactive | inactive | inactive | Non-toxic | inactive | inactive | Non-toxic | Non-toxic | inactive | inactive | inactive | inactive | inactive | inhibition (Punta Toro virus): inactive; Activity (MDCK): Non-toxic; inhibition (Felid alphaherpesvirus 1): inactive
CCOP(=O)(OCC)[C@@H]1C[C@H](C(=O)Nc2ccc(F)cc2F)ON1C (mixture of isomers) | Non-toxic | inactive | inactive | inactive | inactive | inactive | inactive | inactive | inactive | inactive | Non-toxic | inactive | inactive | Non-toxic | Non-toxic | inactive | inactive | inactive | inactive | inactive | inhibition (Punta Toro virus): inactive; Activity (MDCK): Non-toxic; inhibition (Felid alphaherpesvirus 1): inactive
CCOP(=O)(OCC)[C@H]1C[C@H](C(=O)Nc2ccc(OC)c(OC)c2)ON1C (mixture of isomers) | Non-toxic | inactive | inactive | inactive | inactive | inactive | inactive | inactive | inactive | inactive | Non-toxic | inactive | inactive | Non-toxic | Non-toxic | inactive | inactive | inactive | inactive | inactive | inhibition (Punta Toro virus): inactive; Activity (MDCK): Non-toxic; inhibition (Felid alphaherpesvirus 1): inactive
CCOP(=O)(OCC)[C@H]1C[C@H](C(=O)Nc2cc(OC)c(OC)cc2C(C)=O)ON1C (mixture of isomers) | Non-toxic | inactive | inactive | inactive | inactive | inactive | inactive | inactive | inactive | inactive | Non-toxic | inactive | inactive | Non-toxic | Non-toxic | inactive | inactive | inactive | inactive | inactive | inhibition (Punta Toro virus): inactive; Activity (MDCK): Non-toxic; inhibition (Felid alphaherpesvirus 1): inactive
CCOc1ccc(NC(=O)[C@H]2C[C@@H](P(=O)(OCC)OCC)N(C)O2)cc1 (racemic) | Non-toxic | inactive | inactive | inactive | inactive | inactive | inactive | inactive | inactive | inactive | Non-toxic | inactive | inactive | Non-toxic | Non-toxic | inactive | inactive | inactive | inactive | inactive | inhibition (Punta Toro virus): inactive; Activity (MDCK): Non-toxic; inhibition (Felid alphaherpesvirus 1): inactive
CCOP(=O)(OCC)[C@@H]1C[C@H](C(=O)Nc2ccc([N+](=O)[O-])cc2)ON1C (racemic) | Non-toxic | inactive | inactive | inactive | inactive | inactive | inactive | inactive | inactive | inactive | Non-toxic | inactive | inactive | Non-toxic | Non-toxic | inactive | inactive | inactive | inactive | inactive | inhibition (Punta Toro virus): inactive; Activity (MDCK): Non-toxic; inhibition (Felid alphaherpesvirus 1): inactive
CCOP(=O)(OCC)[C@@H]1C[C@H](C(=O)Nc2cccc(OC)c2)ON1C (mixture of isomers) | Non-toxic | inactive | inactive | inactive | inactive | inactive | inactive | inactive | inactive | inactive | Non-toxic | inactive | inactive | Non-toxic | Non-toxic | inactive | inactive | inactive | inactive | inactive | inhibition (Punta Toro virus): inactive; Activity (MDCK): Non-toxic; inhibition (Felid alphaherpesvirus 1): inactive
CCOP(=O)(OCC)[C@@H]1C[C@H](C(=O)Nc2ccc(OC)c(OC)c2)ON1C (mixture of isomers) | Non-toxic | inactive | inactive | inactive | inactive | inactive | inactive | inactive | inactive | inactive | Non-toxic | inactive | inactive | Non-toxic | Non-toxic | inactive | inactive | inactive | inactive | inactive | inhibition (Punta Toro virus): inactive; Activity (MDCK): Non-toxic; inhibition (Felid alphaherpesvirus 1): inactive
